In paper PMC11000255 (Journal of the American Chemical Society, 2024):
pIC50: −log10 of the molar value. Where two headings read alike, the source gives them in different places.

Columns and labels:
ABHD12 = target: T1, ABHD12 (Homo sapiens, UniProt Q8N2K0); test: TMT18plex lysine ligandability profiling, ABHD12; format: binding; settings: both MDA-MB-231 and MDA-MB-436 cell lines
T1 sequence (Q8N2K0 1-398): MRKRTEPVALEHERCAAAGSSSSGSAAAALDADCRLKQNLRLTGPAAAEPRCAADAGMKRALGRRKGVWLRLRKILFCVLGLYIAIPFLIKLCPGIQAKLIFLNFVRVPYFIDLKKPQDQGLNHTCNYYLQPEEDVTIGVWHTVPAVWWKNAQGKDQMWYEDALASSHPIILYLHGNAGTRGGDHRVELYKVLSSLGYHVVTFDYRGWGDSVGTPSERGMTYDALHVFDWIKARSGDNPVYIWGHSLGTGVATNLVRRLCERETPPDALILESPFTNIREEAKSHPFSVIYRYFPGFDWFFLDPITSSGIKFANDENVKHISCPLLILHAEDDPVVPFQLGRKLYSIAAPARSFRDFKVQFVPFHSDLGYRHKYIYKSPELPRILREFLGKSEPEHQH
In short: (§1)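 Live MDA-MB-231 or MDA-MB-436 breast cancer cells were exposed to the test compound (100 µM, 8 h) or DMSO vehicle. Lysates (soluble and insoluble fractions) were chased with a desthiobiotin-tagged lysine-specific STP ester probe, trypsin-digested, streptavidin-enriched and quantified by TMTpro-18plex. Lysines had to be quantified in all biological triplicates and TMT channels. A lysine counted as liganded at ≥60% loss of probe enrichment relative to DMSO.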

K677R/K681R/K315R-PFKL = K677R/K681R/K315R-PFKL (Homo sapiens, UniProt P17858, K315R/K677R/K681R); test: enzyme-coupled F6P phosphorylation assay, K677R/K681R/K315R-PFKL triple mutant; format: biochemical; settings: read-out: IC50, inhibition of PFKL activity
Chain of K677R/K681R/K315R-PFKL (P17858 whole entry K315R/K677R/K681R): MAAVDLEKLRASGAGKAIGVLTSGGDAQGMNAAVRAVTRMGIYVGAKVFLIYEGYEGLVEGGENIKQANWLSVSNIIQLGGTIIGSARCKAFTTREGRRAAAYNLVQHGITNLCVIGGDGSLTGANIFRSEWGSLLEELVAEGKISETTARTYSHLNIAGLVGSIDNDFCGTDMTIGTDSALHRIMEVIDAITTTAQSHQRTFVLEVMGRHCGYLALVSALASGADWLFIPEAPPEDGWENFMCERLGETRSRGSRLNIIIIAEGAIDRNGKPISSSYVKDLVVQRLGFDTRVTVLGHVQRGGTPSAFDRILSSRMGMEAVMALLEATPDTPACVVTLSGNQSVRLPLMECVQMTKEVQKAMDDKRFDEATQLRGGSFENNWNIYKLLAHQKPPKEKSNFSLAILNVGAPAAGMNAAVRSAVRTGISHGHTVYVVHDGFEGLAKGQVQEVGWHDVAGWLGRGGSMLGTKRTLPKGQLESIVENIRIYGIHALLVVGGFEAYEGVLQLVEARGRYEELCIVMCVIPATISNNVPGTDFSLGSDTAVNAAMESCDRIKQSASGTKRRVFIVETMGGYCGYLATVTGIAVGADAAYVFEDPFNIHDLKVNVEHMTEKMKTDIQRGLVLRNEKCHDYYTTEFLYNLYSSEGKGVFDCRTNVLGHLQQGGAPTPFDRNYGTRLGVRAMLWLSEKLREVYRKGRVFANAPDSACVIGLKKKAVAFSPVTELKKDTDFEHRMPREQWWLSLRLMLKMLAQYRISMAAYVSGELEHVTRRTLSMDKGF

K677R/K681R-PFKL = K677R/K681R-PFKL (Homo sapiens, UniProt P17858, K677R/K681R); test: enzyme-coupled F6P phosphorylation assay, K677R/K681R-PFKL double mutant; format: biochemical; settings: read-out: IC50, inhibition of PFKL activity
Chain of K677R/K681R-PFKL (P17858 whole entry K677R/K681R): as the sequence (P17858 whole entry K315R/K677R/K681R) above, with R315K counted along it

PFKL = PFKL (Homo sapiens, UniProt P17858); test: TMT18plex lysine ligandability profiling, PFKL; format: binding; settings: 100 μM, 8 h, breast cancer cells
Chain of PFKL (P17858 whole entry): as the sequence (P17858 whole entry K315R/K677R/K681R) above, with R315K, R677K, R681K counted along it

WT-PFKP [1] = target: T2, WT-PFKP (Homo sapiens, UniProt Q01813); format: binding
T2 sequence (Q01813 1-784): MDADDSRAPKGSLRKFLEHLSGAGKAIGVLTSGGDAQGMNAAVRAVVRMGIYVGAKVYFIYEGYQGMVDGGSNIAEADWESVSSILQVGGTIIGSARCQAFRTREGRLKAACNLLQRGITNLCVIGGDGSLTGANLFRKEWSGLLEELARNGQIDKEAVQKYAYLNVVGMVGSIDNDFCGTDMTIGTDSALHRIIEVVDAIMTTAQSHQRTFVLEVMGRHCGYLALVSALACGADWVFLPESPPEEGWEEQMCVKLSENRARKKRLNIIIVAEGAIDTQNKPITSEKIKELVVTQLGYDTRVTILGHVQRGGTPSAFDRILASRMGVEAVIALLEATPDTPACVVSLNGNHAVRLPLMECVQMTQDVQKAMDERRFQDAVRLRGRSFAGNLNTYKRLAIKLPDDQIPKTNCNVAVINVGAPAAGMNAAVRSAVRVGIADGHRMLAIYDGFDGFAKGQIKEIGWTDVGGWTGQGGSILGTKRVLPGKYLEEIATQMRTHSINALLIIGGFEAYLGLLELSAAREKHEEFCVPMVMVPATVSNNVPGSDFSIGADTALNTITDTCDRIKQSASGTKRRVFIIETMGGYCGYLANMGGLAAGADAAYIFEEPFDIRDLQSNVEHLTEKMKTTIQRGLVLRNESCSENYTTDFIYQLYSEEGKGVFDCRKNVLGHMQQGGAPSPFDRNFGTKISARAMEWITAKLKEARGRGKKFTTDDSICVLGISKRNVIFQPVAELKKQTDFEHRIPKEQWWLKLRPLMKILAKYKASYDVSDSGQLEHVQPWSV

K677R-PFKL = K677R-PFKL (Homo sapiens, UniProt P17858, K677R); test: enzyme-coupled F6P phosphorylation assay, K677R-PFKL; format: biochemical; settings: read-out: IC50, inhibition of PFKL activity
Chain of K677R-PFKL (P17858 whole entry K677R): as the sequence (P17858 whole entry K315R/K677R/K681R) above, with R315K, R681K counted along it

[2] = target: kynurenine-oxoglutarate transaminase 3 (KYAT3) (Homo sapiens, UniProt Q6YP21); test: TMT18plex lysine ligandability profiling, KYAT3; format: binding; settings: 100 μM, 8 h, breast cancer cells
Chain of kynurenine-oxoglutarate transaminase 3 (KYAT3) (Q6YP21 whole entry): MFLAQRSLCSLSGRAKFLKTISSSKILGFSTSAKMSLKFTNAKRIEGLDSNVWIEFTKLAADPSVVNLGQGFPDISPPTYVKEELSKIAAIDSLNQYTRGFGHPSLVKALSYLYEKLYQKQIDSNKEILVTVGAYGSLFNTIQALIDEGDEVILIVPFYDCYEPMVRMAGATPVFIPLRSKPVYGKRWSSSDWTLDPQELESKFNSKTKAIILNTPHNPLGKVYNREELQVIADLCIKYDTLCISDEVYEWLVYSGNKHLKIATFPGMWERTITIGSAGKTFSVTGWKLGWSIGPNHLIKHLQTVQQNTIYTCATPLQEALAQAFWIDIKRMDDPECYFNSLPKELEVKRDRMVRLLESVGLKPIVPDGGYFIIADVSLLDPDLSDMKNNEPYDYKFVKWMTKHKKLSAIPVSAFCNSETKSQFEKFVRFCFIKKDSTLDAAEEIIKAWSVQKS
In short: as §1

K688R-PFKP = K688R-PFKP (Homo sapiens, UniProt Q01813, K688R); test: F6P phosphorylation assay, K688R-PFKP in HEK293T cell lysates; format: biochemical; settings: read-out: IC50, inhibition of PFKP activity; K688R-PFKP variant
Chain of K688R-PFKP (Q01813 whole entry K688R): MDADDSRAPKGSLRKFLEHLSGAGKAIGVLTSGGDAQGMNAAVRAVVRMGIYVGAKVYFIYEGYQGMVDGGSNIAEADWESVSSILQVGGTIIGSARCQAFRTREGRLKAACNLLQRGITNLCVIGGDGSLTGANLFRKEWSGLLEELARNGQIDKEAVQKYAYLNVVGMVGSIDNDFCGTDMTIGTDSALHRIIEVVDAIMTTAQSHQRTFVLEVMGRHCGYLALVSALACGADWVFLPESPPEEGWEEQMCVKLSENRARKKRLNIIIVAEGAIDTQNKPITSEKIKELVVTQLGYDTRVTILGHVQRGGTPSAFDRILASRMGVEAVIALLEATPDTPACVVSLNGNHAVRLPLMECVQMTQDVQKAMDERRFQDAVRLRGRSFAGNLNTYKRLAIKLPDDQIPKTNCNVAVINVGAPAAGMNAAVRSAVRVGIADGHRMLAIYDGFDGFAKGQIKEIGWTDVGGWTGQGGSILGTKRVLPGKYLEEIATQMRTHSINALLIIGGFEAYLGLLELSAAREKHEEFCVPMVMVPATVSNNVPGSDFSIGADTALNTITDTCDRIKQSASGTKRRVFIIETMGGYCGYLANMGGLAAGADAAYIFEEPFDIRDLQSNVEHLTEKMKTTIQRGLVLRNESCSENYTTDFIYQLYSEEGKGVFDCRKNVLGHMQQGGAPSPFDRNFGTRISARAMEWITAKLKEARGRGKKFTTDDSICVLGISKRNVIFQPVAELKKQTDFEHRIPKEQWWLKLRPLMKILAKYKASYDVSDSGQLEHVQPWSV

K681R-PFKL = K681R-PFKL (Homo sapiens, UniProt P17858, K681R); test: enzyme-coupled F6P phosphorylation assay, K681R-PFKL; format: biochemical; settings: read-out: IC50, inhibition of PFKL activity
Chain of K681R-PFKL (P17858 whole entry K681R): as the sequence (P17858 whole entry K315R/K677R/K681R) above, with R315K, R677K counted along it

WT-PFKP [3] = target: T2, WT-PFKP; test: F6P phosphorylation assay, WT-PFKP in HEK293T cell lysates; format: biochemical; settings: read-out: IC50, inhibition of PFKP activity
MDA-MB-231 cells = test: untargeted lipidomics profiling of treated cells; format: cell-based, human; settings: 100 μM, 8 h
K373R-ABHD12 = K373R-ABHD12 (Homo sapiens, UniProt Q8N2K0, K373R); test: LC/MS-based LPS hydrolysis assay, K373R-ABHD12 in HEK293T cell lysates; format: biochemical; settings: read-out: IC50, inhibition of LPS hydrolysis activity; K373R-ABHD12 mutant
Chain of K373R-ABHD12 (Q8N2K0 whole entry K373R): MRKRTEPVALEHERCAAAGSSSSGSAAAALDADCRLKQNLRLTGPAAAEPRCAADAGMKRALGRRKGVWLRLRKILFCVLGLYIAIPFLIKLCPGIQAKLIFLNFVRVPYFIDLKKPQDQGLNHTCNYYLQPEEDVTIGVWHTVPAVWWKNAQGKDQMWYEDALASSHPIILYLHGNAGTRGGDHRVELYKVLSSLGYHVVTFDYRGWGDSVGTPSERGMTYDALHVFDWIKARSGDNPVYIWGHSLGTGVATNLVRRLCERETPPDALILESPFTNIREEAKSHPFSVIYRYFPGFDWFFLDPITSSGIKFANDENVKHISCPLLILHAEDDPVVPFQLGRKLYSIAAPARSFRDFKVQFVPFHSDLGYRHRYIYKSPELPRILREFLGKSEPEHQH
In short: (§2)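 Recombinant ABHD12 (WT, S246A and K373 mutants) was expressed in HEK293T cells and used as cell lysate. Lysate was preincubated with the test compound (single-point 100 µM, or a dose series; 1 h, 37 °C), then given 17:1 LPS substrate (100 µM, 20 min, 37 °C).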

WT-ABHD12 = target: T3, WT-ABHD12 (Homo sapiens, UniProt Q8N2K0); test: LC/MS-based LPS hydrolysis assay, WT-ABHD12 in HEK293T cell lysates; format: biochemical; settings: read-out: apparent IC50, inhibition of LPS hydrolysis activity; WT-ABHD12
T3 sequence (Q8N2K0 1-398): T1 sequence (Q8N2K0 1-398)
In short: as §2

PFKP = PFKP (Homo sapiens, UniProt Q01813); test: TMT18plex lysine ligandability profiling, PFKP; format: binding; settings: 100 μM, 8 h, breast cancer cells
In short: as §1

nucleostemin (GNL3) = nucleostemin (GNL3) (Homo sapiens, UniProt Q9BVP2); test: TMT18plex lysine ligandability profiling, GNL3; format: binding; settings: 100 μM, 8 h, breast cancer cells
Chain of nucleostemin (GNL3) (Q9BVP2 whole entry): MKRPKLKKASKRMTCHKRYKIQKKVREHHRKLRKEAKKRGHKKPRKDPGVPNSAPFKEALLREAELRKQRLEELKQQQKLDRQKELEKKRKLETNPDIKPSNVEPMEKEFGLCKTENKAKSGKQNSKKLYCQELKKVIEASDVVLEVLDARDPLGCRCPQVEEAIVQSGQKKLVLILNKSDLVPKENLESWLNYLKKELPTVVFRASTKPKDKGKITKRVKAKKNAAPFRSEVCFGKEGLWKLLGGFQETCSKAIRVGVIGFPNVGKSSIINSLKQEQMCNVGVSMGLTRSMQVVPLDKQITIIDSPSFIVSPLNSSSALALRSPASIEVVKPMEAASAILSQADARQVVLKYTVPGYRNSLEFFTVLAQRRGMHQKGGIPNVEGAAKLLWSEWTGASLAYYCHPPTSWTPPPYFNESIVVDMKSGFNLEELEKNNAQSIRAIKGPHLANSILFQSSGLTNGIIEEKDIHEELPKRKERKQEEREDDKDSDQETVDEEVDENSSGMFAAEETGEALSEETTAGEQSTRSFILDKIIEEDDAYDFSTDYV
In short: as §1

WT-PFKL = WT-PFKL (Homo sapiens, UniProt P17858); test: enzyme-coupled F6P phosphorylation assay, WT-PFKL in HEK293T cell lysates; format: biochemical; settings: read-out: apparent IC50, inhibition of PFKL activity
Chain of WT-PFKL (P17858 whole entry): as the sequence (P17858 whole entry K315R/K677R/K681R) above, with R315K, R677K, R681K counted along it

CC1(C)[C@@H]2C[C@H]3[C@H](c4ccccc4)c4c(O)c(C=O)c(O)c(C=O)c4O[C@@]3(C)[C@H]1C2 [(−)-guadial B]
ligandability of K373 in ABHD12 (ABHD12): 66% | pIC50 (K677R/K681R/K315R-PFKL): < 4.00 | pIC50 (K677R/K681R-PFKL): 4.11 | ligandability of K677 in PFKL (PFKL): 65% | ligandability of K681 in PFKL (PFKL): 60% | fold reduction in potency versus enantiomer (+)-guadial B (WT-PFKP [1]; P1 probe labeling blockade): ~10 fold | pIC50 (WT-PFKP [1]; read-out: apparent IC50, blockade of P1 probe labeling, WT-PFKP): 4.86 | pIC50 (K677R-PFKL): 5.07 | ligandability of K330 in KYAT3 [2]: 28% | pIC50 (K688R-PFKP): < 4.00 | pIC50 (K681R-PFKL): 5.15 | pIC50 (WT-PFKP [3]): 5.42 | levels of monoacylglycerophosphoserine LPS(18:0) (MDA-MB-231 cells): significantly elevated levels | levels of stearic acid FA(18:0) (MDA-MB-231 cells): concurrent reduction | pIC50 (K373R-ABHD12): < 4.00 | pIC50 (WT-ABHD12): 4.74 | ligandability of K688 in PFKP (PFKP): 60% | ligandability of K20 in GNL3 (nucleostemin (GNL3)): 74% | pIC50 (WT-PFKL): 5.34
